According to ChEMBL document CHEMBL2176969, “O2-sulfonylethyl protected isopropylamine diazen-1-ium-1,2-diolates as nitroxyl (HNO) donors: synthesis, β-elimination fragmentation, HNO release, positive inotropic properties, and blood pressure lowering studies” (J Med Chem, 2012):
The source made the active and inactive calls. No cut-off for these calls is given here.

Tests used:
[1] = Induction of nitrite release in phosphate buffer at pH 10 at 50 uM after 1.5 hrs by Griess reaction; type: physicochemical; conditions: Tris buffer, pH 10, 1.5 h, in the assay text read “Tris buffer” for “phosphate buffer”
In short: (§1)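 Compound at 50 μM was incubated 1.5 h at 37 °C in phosphate buffer pH 7.4 or Tris buffer pH 10.0, both containing 5% DMSO. Nitrite was measured by Griess reaction and expressed as percent of the initial compound concentration; mean of n = 3.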

[2] = Induction of nitrous oxide release in MeOH/TBS buffer at pH 7.4 at 25 mM after 48 hrs by gas chromatographic analysis; type: physicochemical; conditions: pH 7.4, 48 h, 25000 µM
In short: (§2)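 Compound (0.04 mmol, 25 mM) in a sealed, inert-gas-flushed flask with 0.8 mL solvent: MeOH plus 500 mM Tris (0.2 mM EDTA), 1:1, at pH 7.4 or 10.0, ± 50 mM GSH, 37 °C. Headspace N₂O measured by GC with electron-capture detection against a standard curve. Yield assumes 2 HNO → 1 N₂O; mean of n = 3; pH-10 runs ended near pH 9.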

[3] = Induction of nitrous oxide release in MeOH/TBS buffer at pH 10 at 25 mM after 2 hrs by gas chromatographic analysis in presence of glutathione; type: physicochemical; conditions: pH 10, 2 h, 25000 µM; in short: as §2
[4] = Induction of nitrous oxide release in MeOH/TBS buffer at pH 10 at 25 mM after 2 hrs by gas chromatographic analysis; type: physicochemical; conditions: pH 10, 2 h, 25000 µM; in short: as §2
[5] = Induction of nitrous oxide release in MeOH/TBS buffer at pH 7.4 at 25 mM after 48 hrs by gas chromatographic analysis in presence of glutathione; type: physicochemical; conditions: pH 7.4, 48 h, 25000 µM; in short: as §2
[6] = Induction of nitrous oxide release in MeOH/TBS buffer at pH 7.4 at 25 mM after 2 hrs by gas chromatographic analysis in presence of glutathione; type: physicochemical; conditions: pH 7.4, 2 h, 25000 µM; in short: as §2
[7] = Induction of nitrite release in phosphate buffer at pH 7.4 at 50 uM after 1.5 hrs by Griess reaction; type: physicochemical; conditions: pH 7.4, 1.5 h; in short: as §1
[8] = Induction of nitrous oxide release in MeOH/TBS buffer at pH 10 at 25 mM after 0.5 hrs by gas chromatographic analysis in presence of glutathione; type: physicochemical; conditions: pH 10, 0.5 h, 25000 µM; in short: as §2
[9] = Induction of nitrous oxide release in MeOH/TBS buffer at pH 7.4 at 25 mM after 0.5 hrs by gas chromatographic analysis; type: physicochemical; conditions: pH 7.4, 0.5 h, 25000 µM; in short: as §2
[10] = Induction of nitrous oxide release in MeOH/TBS buffer at pH 10 at 25 mM after 0.5 hrs by gas chromatographic analysis; type: physicochemical; conditions: pH 10, 0.5 h, 25000 µM; in short: as §2
[11] = Induction of nitrous oxide release in MeOH/TBS buffer at pH 7.4 at 25 mM after 2 hrs by gas chromatographic analysis; type: physicochemical; conditions: pH 7.4, 2 h, 25000 µM; in short: as §2
[12] = Induction of nitrous oxide release in MeOH/TBS buffer at pH 7.4 at 25 mM after 0.5 hrs by gas chromatographic analysis in presence of glutathione; type: physicochemical; conditions: pH 7.4, 0.5 h, 25000 µM; in short: as §2
[13] = Half life in phosphate buffer at pH 7.4 by spectrophotometric method; type: physicochemical
In short: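 Decay followed by loss of diazeniumdiolate absorbance near 245 nm in pH 7.4 phosphate buffer with 5% DMSO at 37 °C. Half-life obtained from linear regression of ln(A_t − A_∞) against time.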

Heart [14] = assay: Effect on heart rate in C57BL/6 mouse Langendorff perfused heart at 100 uM measured for 20 mins; type: ADME, tissue-based
In short: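 C57BL/6 mouse hearts perfused with Krebs–Henseleit buffer, stabilized 20 min, then perfused 20 min with compound at 100 μM; isoproterenol 100 μM as positive inotropic control. Heart rate, LVDP and rates of contraction and relaxation recorded.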

Heart [15] = assay: Positive inotropic activity in C57BL/6 mouse Langendorff perfused heart assessed as rate of contraction at 100 uM measured for 20 mins; type: functional
In short: (§3)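 Hearts from C57BL/6 mice perfused with Krebs-Henseleit buffer. After 20 min stabilisation with buffer, hearts were perfused with test compound (100 μM) or isoproterenol (100 μM, positive inotropic control) for 20 min. Heart rate, diastolic and systolic rates, and left ventricular developed pressure were recorded. Baseline contractile function was measured as LVDP.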

Heart [16] = assay: Positive inotropic activity in C57BL/6 mouse Langendorff perfused heart assessed as rate of relaxation at 100 uM measured for 20 mins; type: functional; in short: as §3
Heart [17] = assay: Positive inotropic activity in C57BL/6 mouse Langendorff perfused heart assessed as left ventricular developed pressure at 100 uM measured for 20 mins; type: functional; in short: as §3
[18] = Induction of nitroxyl release in 7.5% DMSO and 92.5% phosphate buffer at pH 7.4 at 200 uM after 48 hrs by LC-MS analysis; type: physicochemical; conditions: pH 7.4, 48 h
In short: (§4)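 Donor at 200 μM with 1 mM trapping phosphine in 7.5% DMSO/92.5% phosphate buffer pH 7.4, 37 °C, with 5.05 μM 4-hydroxybenzophenone internal standard. Quenched with H₂O₂ after 2 or 48 h, dried, taken up in MeOH. HNO-derived amide quantified by LC–MS (ESI negative) from a standard curve; percent of 1 mol HNO/mol; mean of triplicates.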

[19] = Induction of nitroxyl release in 7.5% DMSO and 92.5% phosphate buffer at pH 7.4 at 200 uM after 2 hrs by LC-MS analysis; type: physicochemical; conditions: pH 7.4, 2 h; in short: as §4
Mus musculus [20] = assay: Antihypertensive activity in C57 mouse assessed as reduction of mean blood pressure at 22.5 mg/kg, po after 3 hrs relative to control; type: functional
In short: (§5)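 Conscious C57 black mice dosed orally at 22.5 mg/kg (60.345 μmol/kg), vehicle water with 1% methylcellulose; vehicle-only controls (n = 6), treated n = 4 at 1 h, 5 at 3 h, 6 at 6 h. Noninvasive BP (systolic, diastolic; mean = average of the two) and heart rate read at 1, 3, 6 h; each value is the average of three consecutive readings per mouse.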

Mus musculus [21] = assay: Antihypertensive activity in C57 mouse assessed as reduction of mean blood pressure at 22.5 mg/kg, po after 6 hrs relative to control; type: functional; in short: as §5
Mus musculus [22] = assay: Effect on heart rate in C57 mouse at 22.5 mg/kg, po after 6 hrs relative to control; type: ADME, organism-based; parameters: dose 22.5 mg/kg, route oral; conditions: in vivo; in short: as §5
Mus musculus [23] = assay: Antihypertensive activity in C57 mouse assessed as reduction of mean blood pressure at 22.5 mg/kg, po after 1 hr relative to control; type: functional; in short: as §5
Mus musculus [24] = assay: Effect on heart rate in C57 mouse at 22.5 mg/kg, po after 3 hrs relative to control; type: ADME, organism-based; parameters: dose 22.5 mg/kg, route oral; conditions: in vivo; in short: as §5
Mus musculus [25] = assay: Effect on heart rate in C57 mouse at 22.5 mg/kg, po after 1 hr relative to control; type: ADME, organism-based; parameters: dose 22.5 mg/kg, route oral; conditions: in vivo; in short: as §5
Mus musculus [26] = assay: Antihypertensive activity in C57 mouse assessed as reduction of systolic blood pressure at 22.5 mg/kg, po after 3 hrs relative to control; type: functional, Artery; in short: as §5
Mus musculus [27] = assay: Antihypertensive activity in C57 mouse assessed as reduction of diastolic blood pressure at 22.5 mg/kg, po after 1 to 6 hrs relative to control; type: functional, organism-based; parameters: dose 22.5 mg/kg; conditions: Artery, in the assay text read “after 3 to 6 hrs” for “after 1 to 6 hrs”; in short: as §5
Mus musculus [28] = assay: Antihypertensive activity in C57 mouse assessed as reduction of systolic blood pressure at 22.5 mg/kg, po after 1 hr relative to control; type: functional, Artery; in short: as §5
Mus musculus [29] = assay: Antihypertensive activity in C57 mouse assessed as reduction of systolic blood pressure at 22.5 mg/kg, po after 6 hrs relative to control; type: functional, Artery; in short: as §5

SMILES	Activity [1]	Activity [2]	Activity [3]	Activity [4]	Activity [5]	Activity [6]	Activity [7]	Activity [8]	Activity [9]	Activity [10]	Activity [11]	Activity [12]	half-life [13]	Activity [18]	Activity [19]	also measured
CC(C)NCC(O)c1ccc(O)c(O)c1 (configuration not stated) [ISOPROTERENOL]	–	–	–	–	–	–	–	–	–	–	–	–	–	–	–	Activity (Heart [14]): 334 bpm; Activity (Heart [15]): 5330 cmH2O/ms; Activity (Heart [16]): -5882 cmH2O/ms; Activity (Heart [17]): 157 cmH2O
CC(C)N[N+]([O-])=N[O-].[Na+]	36%	7%	9.5%	5.7%	6.8%	7.4%	62%	8.5%	9.4%	5.9%	8.3%	6.1%	0.0383 h	5.1%	5.4%	–
CC(C)N/[N+]([O-])=N/OCCS(=O)(=O)NOCc1ccccc1	24%	27.5%	30.3%	61.3%	0.8%	0.4%	6%	24.2%	3.8%	56.8%	9.7%	0.3%	6.6 h	55.4%	47.3%	–
CC(=O)OCO/N=[N+](\[O-])NC(C)C	–	–	–	–	–	–	–	–	–	–	–	–	0.683 h	–	–	–
[Na+].[Na+].[O-][N+]([O-])=NO [ANGELI'S SALT]	–	–	–	–	–	–	–	–	–	–	–	–	–	85.7%	85.9%	–

Continued, in another order:

Activity [1]	Activity [2]	Activity [3]	Activity [4]	Activity [5]	Activity [6]	Activity [7]	Activity [8]	Activity [9]	Activity [10]	Activity [11]	Activity [12]	half-life [13]	Activity [18]	Activity [19]	SMILES	also measured
42%	1.9%	1.3%	15.1%	0.2%	0.4%	10.6%	1.2%	1.4%	16.7%	1.9%	0.2%	17.1 h	–	–	COS(=O)(=O)CCO/N=[N+](\[O-])NC(C)C	–
25.4%	–	–	–	–	–	28.6%	–	–	–	–	–	–	7.2%	5.1%	CC(C)N(C(=O)OC(C)(C)C)/[N+]([O-])=N/OCCS(C)(=O)=O	–
10.4%	33.5%	29%	62.9%	1.8%	0.5%	0.8%	17.3%	5.9%	52.6%	12.9%	0.4%	8.9 h	51.3%	46.2%	CONS(=O)(=O)CCO/N=[N+](\[O-])NC(C)C	–
26%	10.4%	2.2%	62.2%	0.1%	0.9%	1.8%	0.4%	0.5%	52.9%	1.6%	1.3%	15.3 h	61.4%	51.2%	CC(C)N/[N+]([O-])=N/OCCS(C)(=O)=O	Activity (Heart [14]): 269 bpm; mean blood pressure (Mus musculus [20]): 83.6 mmHg; mean blood pressure (Mus musculus [21]): 87.5 mmHg; Activity (Mus musculus [22]): 442 bpm; mean blood pressure (Mus musculus [23]): 95.4 mmHg; Activity (Heart [15]): 5698 cmH2O/ms; Activity (Mus musculus [24]): 488 bpm; Activity (Heart [16]): -5330 cmH2O/ms; Activity (Mus musculus [25]): 531 bpm; systolic blood pressure (Mus musculus [26]): 103.4 mmHg; Activity (Mus musculus [27]): Active; systolic blood pressure (Mus musculus [28]): 120.2 mmHg; systolic blood pressure (Mus musculus [29]): 114.4 mmHg; Activity (Heart [17]): 187 cmH2O
4.6%	–	–	–	–	–	0.4%	–	–	–	–	–	–	4%	0.31%	CC(C)N/[N+]([O-])=N/OCS(C)(=O)=O	–
